In data set [1] the test system is Staphylococcus aureus. Description: Antimicrobial activity against methicillin-resistant Staphylococcus aureus clinical isolate IDRL 6169 after 24 to 48 hrs. In kind it is functional. The procedure, abridged:
(§1)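 Streaked from glycerol stock onto trypticase soy agar, 37 °C, 24 h. Single colonies were grown in trypticase soy broth to OD600 1.0 and diluted to OD600 0.003. Cells were incubated with compound at varying concentrations (1% DMSO stocks). Absorbance was read at 600 nm at 24 and 48 h, minus 690 nm background and relative to DMSO controls.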

Data set [2] has as its system Mycobacterium tuberculosis. Description: Antimicrobial activity against Mycobacterium tuberculosis H37Rv after 24 to 48 hrs. In kind it is functional.
A further data set has as its system Acinetobacter baumannii. Description: Antimicrobial activity against Acinetobacter baumannii ATCC 19606 after 24 to 48 hrs. In kind it is functional. To be noted: ATCC 19606 = CIP 70.34 = JCM 6841. The method in brief: (§2)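 Broth microdilution at 37 °C. Glycerol stocks streaked on 1.5% agar for 24 h. Single colonies grown in broth to OD600 1.0: trypticase soy for E. coli, P. aeruginosa and S. aureus; nutrient broth for A. baumannii and K. pneumoniae; brain heart infusion for E. faecalis. Diluted to OD600 0.003 with compound dilutions from DMSO stocks. OD600 read at 24 and 48 h, 690 nm background subtracted, normalized to DMSO control; MIC99.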

The test system of the next data set is Pseudomonas aeruginosa. Description: Antimicrobial activity against Pseudomonas aeruginosa ATCC 27853 after 24 to 48 hrs. In kind it is functional. The procedure, abridged:
as §2

Data set [3] is described as follows: Cytotoxicity against african green monkey Vero cells after 72 hrs by MTT assay. In kind it is cell-based. As to conditions: chlorocebus sabaeus, read-out: MIC50. The procedure, abridged:
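Vero cells (ATCC CCL-81) in MEM with 10% FBS, 1% PennStrep and 1% Glutamax, seeded at 3.0 × 10^4 cells/well and left to adhere overnight. Compound in DMSO added to final 100 to 0.16 μM, in triplicate, for 72 h at 37 °C, 4.5% CO2. MTT 1.0 mg/mL in phenol red-free RPMI for 3 h, formazan dissolved in isopropanol. A570 minus A690 gave % viability vs DMSO control; dose-response curves gave 50% growth-inhibitory concentration.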
In general terms: Tetrazolium dyes change colour on reduction, which living cells bring about.

Data set [4] deals with Mycolicibacterium smegmatis. Description: Antimicrobial activity against Mycobacterium smegmatis ATCC 607 after 24 to 48 hrs. In kind it is functional. The procedure, abridged: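 M. smegmatis streaked from glycerol stock onto nutrient agar (1.5%), then grown at 37 °C in nutrient broth with Tyloxapol added to prevent clumping, to OD600 1.0. Diluted to OD600 0.003 and exposed to compound dilutions from DMSO stocks. Absorbance at 600 nm read at 24 and 48 h, 690 nm background subtracted, normalized to DMSO controls; MIC99.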

For data set [5], the system named is Staphylococcus aureus. Description: Antimicrobial activity against methicillin-resistant Staphylococcus aureus ATCC 43300 after 24 to 48 hrs. In kind it is functional. The procedure, abridged:
as §1

The test system of the next data set is Candida albicans. Description: Antifungal activity against Candida albicans ATCC 10231 after 24 to 48 hrs. In kind it is functional. The method in brief:
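C. albicans streaked from glycerol stock onto YM agar and grown at 30 °C for 24 h. A single colony was grown in YM broth to OD600 1.0, diluted to OD600 0.003 and incubated with compound dilutions from DMSO stocks. Read at 600 nm at 24 and 48 h, 690 nm background subtracted, normalized to DMSO controls; MIC99.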

The next data set concerns Bacillus subtilis. Description: Antimicrobial activity against Bacillus subtilis ATCC 6633 after 24 to 48 hrs. In kind it is functional.
In data set [6] the test system is Staphylococcus aureus. Description: Antimicrobial activity against methicillin-susceptible Staphylococcus aureus clinical isolate IDRL 8545 after 24 to 48 hrs. In kind it is functional. The procedure, abridged:
as §2

The subject of the next data set is Klebsiella pneumoniae. Description: Antimicrobial activity against Klebsiella pneumoniae ATCC 13883 after 24 to 48 hrs. In kind it is functional. The method in brief: as §2
The next data set concerns Escherichia coli. Description: Antimicrobial activity against Escherichia coli ATCC 25922 after 24 to 48 hrs. In kind it is functional. The method in brief: as §2
Another data set concerns Enterococcus faecalis. Description: Antimicrobial activity against Enterococcus faecalis ATCC 51299 after 24 to 48 hrs. In kind it is functional. The procedure, abridged: as §2
Data set [7] relates to Mycolicibacterium smegmatis. Description: Antimicrobial activity against Mycobacterium smegmatis MC24517 after 24 to 48 hrs. In kind it is functional. The method in brief: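 Grown from glycerol stock on nutrient agar (1.5%) at 37 °C for 24 h, with Tyloxapol added to prevent clumping. Colonies were grown in nutrient broth to OD600 1.0, diluted to OD600 0.003 and incubated with compound dilutions (1% DMSO stocks). OD600 was read at 24 and 48 h, corrected for 690 nm background and standardised to DMSO controls.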

For orientation: MIC99 means an inhibitory concentration at the 99% level, which refers to growth in some studies and to a panel of isolates in others. Turning to `O=CNCCCC[C@@H](NC(=O)[C@H]1COC(c2ccccc2O)=N1)C(=O)O`, the MIC99 with Staphylococcus aureus [1] was above 100 µM; in [2], above 200 µM; against Acinetobacter baumannii, above 100 µM; against Pseudomonas aeruginosa it was above 100 µM; in data set [4], above 100 µM; against Staphylococcus aureus [5] it was above 100 µM. The MIC99 in the data set with Candida albicans, in the data set on Bacillus subtilis, in the data set with Staphylococcus aureus [6], in the data set with Klebsiella pneumoniae, against Escherichia coli and against Enterococcus faecalis was above 100 µM in each case. Also, in data set [7], the MIC99 is above 100 µM. Further, the CC50 at 72 h in [3] is above 200 µM.
Regarding `O=CNCCCCC(NC(=O)C1COC(c2ccccc2O)=N1)C(=O)O` (stereo unspecified) [TRANSVALENCIN Z], the MIC99 was 0.125 µg/mL in [4]; 1 µg/mL in the data set with Staphylococcus aureus [5]; above 64 µg/mL with Candida albicans; 16 µg/mL in the data set on Bacillus subtilis; above 64 µg/mL with Escherichia coli.
Turning to `O=CNCCCC[C@H](NC(=O)[C@H]1COC(c2ccccc2O)=N1)C(=O)O`, the MIC99 in the data set on Staphylococcus aureus [1] was above 100 µM; in [2], above 200 µM; against Acinetobacter baumannii, above 100 µM; against Pseudomonas aeruginosa it was above 100 µM; in data set [4] it was above 100 µM; in the data set on Staphylococcus aureus [5] it was above 100 µM. Further, the MIC99 in the data set with Candida albicans, in the data set on Bacillus subtilis, against Staphylococcus aureus [6], in the data set on Klebsiella pneumoniae, against Escherichia coli and against Enterococcus faecalis was above 100 µM in each case. Further, the MIC99 in [7] was above 100 µM. In data set [3], the CC50 at 72 h was above 200 µM.
With `O=CNCCCC[C@H](NC(=O)[C@@H]1COC(c2ccccc2O)=N1)C(=O)O`, the MIC99 with Staphylococcus aureus [1] was above 100 µM; in [2], above 200 µM; in the data set with Acinetobacter baumannii it was above 100 µM; against Pseudomonas aeruginosa, above 100 µM; in data set [4] it was above 100 µM; with Staphylococcus aureus [5] it was above 100 µM. Besides, the MIC99 in the data set on Candida albicans, with Bacillus subtilis, in the data set on Staphylococcus aureus [6], against Klebsiella pneumoniae, with Escherichia coli and against Enterococcus faecalis was above 100 µM throughout. This compound also registered an MIC99 in [7] above 100 µM. Also, the CC50 at 72 h in data set [3] amounted to 164 µM.
In the case of `O=CNCCCC[C@@H](NC(=O)[C@@H]1COC(c2ccccc2O)=N1)C(=O)O`, the MIC99 against Staphylococcus aureus [1] is above 100 µM; in [2] it was above 200 µM; against Acinetobacter baumannii, above 100 µM; in the data set on Pseudomonas aeruginosa, above 100 µM; in data set [4], above 100 µM; in the data set on Staphylococcus aureus [5] it was above 100 µM. Also, the MIC99 against Candida albicans, against Bacillus subtilis, in the data set on Staphylococcus aureus [6], against Klebsiella pneumoniae, in the data set with Escherichia coli and against Enterococcus faecalis was above 100 µM each time. Also, in data set [7], the MIC99 is above 100 µM. Besides, in [3], the CC50 at 72 h is 154 µM.

The values are drawn from ChEMBL document CHEMBL2062518, “Total synthesis and biological evaluation of transvalencin Z” (J Nat Prod, 2012).
